According to article PMC4304477 (Journal of the American Chemical Society, 2014):

Columns and labels:
[1] = system: P. aeruginosa PBP4; type: biochemical
How it was run: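 His-tagged P. aeruginosa PBP4 (residues 23–476) was expressed in E. coli Lemo21(DE3), passed twice over a chelating column and dialysed into 50 mM Tris pH 7.6, 0.5 M NaCl. It was used within 5 days and quantified by A280 (ε 62 005 M–1cm–1). Synthetic substrate at 0.125–5 mM was reacted in 50 mM Tris, 0.1 M NaCl, pH 7.6, 25 °C. After 30 min, one volume of 0.2% TFA was added. D-Ala-loss products were quantified by C18 HPLC against an internal standard to give steady-state kcat and Km.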

[2] = system: PBPs, including PBP4; conditions: background statement, no reference given; cited from earlier work
[3] = system: AmpC β-lactamase production; conditions: background statement, no reference given; cited from earlier work

Row | kcat comparison in words ([1]; 18 vs 19, pH 7.6, 25 °C) | Compound | turnover product ([1]; PBP4, t = 30 min, LC/MS TIC, comparison with authentic synthetic 31) | PBP inhibition [2] | AmpC β-lactamase induction [3]
1 | slightly higher than for 19 | NAM-L-Ala-D-γ-Glu-meso-DAP-D-Ala-D-Ala [Compound 18] | This new peak was proven to be compound 31 |  | 
2 |  | CO[C@@]1(NC(=O)Cc2cccs2)C(=O)N2C(C(=O)O)=C(COC(N)=O)CS[C@@H]21 [cefoxitin] |  | inhibits PBPs, including PBP4 | a high inducer of AmpC β-lactamase production
